# An excerpt weighted towards active compounds, which were near 1.6% of everything screened.
# Tn6 DDE FP: disrupts Tn6 cyclic peptide binding to fibrin D-Dimer-E complex. 0.21% of 370,000 active. P02675. Fibrin DD(E) TRITC-Tn6 fluorescence polarization displacement. inhibition, % at 8.3 µM;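 active means inhibition above a per-campaign cutoff: mean of compounds within control limits plus 3 SD, cut at about 15% in these data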;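 further: 0% = median of all compound wells on the plate and 100% = blocking peptide control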
# ADAM10 inh: inhibitors of human ADAM10. recombinant ADAM10, EDANS/DABCYL FRET peptide cleavage, 3 h. AID 720582. 0.62% of 370,000 active. inhibition, % at 7 µM;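 active means inhibition above a per-campaign cutoff equal to the mean of compounds falling between control-based bounds plus 3 SD, cut at about 20% in these data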;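 further: 0% = DMSO wells while the 100% control is not disclosed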
# Target sequence (O14672 214-748 limits assumed): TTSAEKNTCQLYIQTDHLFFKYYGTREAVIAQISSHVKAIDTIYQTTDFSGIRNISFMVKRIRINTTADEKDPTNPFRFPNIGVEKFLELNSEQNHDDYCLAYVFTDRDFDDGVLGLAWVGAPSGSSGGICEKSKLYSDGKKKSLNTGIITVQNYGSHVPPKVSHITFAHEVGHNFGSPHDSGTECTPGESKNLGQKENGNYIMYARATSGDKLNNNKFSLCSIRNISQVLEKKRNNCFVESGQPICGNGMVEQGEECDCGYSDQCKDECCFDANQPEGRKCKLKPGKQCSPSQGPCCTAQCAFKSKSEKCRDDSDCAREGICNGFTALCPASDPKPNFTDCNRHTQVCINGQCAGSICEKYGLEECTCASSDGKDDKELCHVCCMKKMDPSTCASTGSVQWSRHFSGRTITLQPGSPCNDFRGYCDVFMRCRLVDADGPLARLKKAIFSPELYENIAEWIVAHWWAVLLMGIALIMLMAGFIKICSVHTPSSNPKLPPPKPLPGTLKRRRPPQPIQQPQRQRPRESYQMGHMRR
# MT1-MMP act inh: inhibitors of human MT1-MMP activation; GFP/RFP ratio change, % at 20 µM; AID 651647; 0.061% of 360,000 active; HT1080 RFP-PRO-GFP cells, GFP/RFP ratio fluorescence, overnight; percent of plate control window, DMSO zero; P50281;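 active means GFP/RFP ratio change of at least 30% with cell ATP level not reduced by more than half and red fluorescence within 50% of control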
#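 Assay system: RFP-PRO-GFP reporter HT1080 cells; read-out basis: GFP/RFP fluorescence ratio; benchmarks: DMSO wells and RFP-L50D-GFP cells; doses: 20 µM single dose, 1% DMSO; schedule: overnight cell settling, then overnight compound exposure, 37 °C, 5% CO2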
# Tn7 DDE FP: inhibitors of Tn7 peptide binding to human fibrin DD(E); inhibition, % at 8.3 µM; P02675; FP displacement of FITC-Tn7 peptide from fibrin DD(E); 0% = median of compound wells per plate; 0.13% of 370,000 active;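 active means inhibition above the mean of compounds falling within the control limits plus 3 SD of them, cut at about 14% in these data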;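 further: 0% = plate median of compound wells and 100% = 10 µM Aha-Tn7 peptide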
#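 Test system: human clot-derived fibrin DD(E) complex / Quantity: 2 µM final DD(E) protein / Incubation: 10 min plus 3 h, room temperature / Measured by: fluorescence polarization / Benchmarks: high control of 10 µM Aha-Tn7 peptide / Replicates: singlicate testing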
# ADAM17 inh: inhibits human ADAM17; recombinant ADAM17, EDANS/DABCYL FRET peptide cleavage; inhibition, % at 6.95 µM; 0.83% of 370,000 active; AID 720648;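 active means inhibition above the mean of compounds lying between control limits plus 3 SD, set per campaign, cut at about 8.5% in these data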;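 further: 0% = DMSO-only wells as the low control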
# * = called active by the depositor; i = inactive; . = no result shown; + = active, no number.
SMILES,Tn6 DDE FP,ADAM10 inh,MT1-MMP act inh,Tn7 DDE FP,ADAM17 inh
Cc1onc(-c2ccccc2Cl)c1C(=O)NCCn1c(C)cc2ccccc21,.,.,39.6*,.,.
CN(C)S(=O)(=O)c1cccc(-c2nnc(SCc3ccc4c(c3)OCCO4)o2)c1,-3.0,20.4*,-1.0,-0.9,11.6*
CCN(CC)c1ccc2nc3c4ccccc4c(=O)cc-3oc2c1,105.1*,-0.3,.,5.3,-5.6
O=C(C(=O)N1CCC(CNS(=O)(=O)c2ccc(F)cc2)CC1)c1cc2ccccc2o1,2.2,8.3,.,9.1,2.4
CCc1cccc(C)c1NC(=S)NCc1ccc2c(c1)cc(C)n2C,3.0,-1.6,50.1,-8.2,5.3
COc1ccc(/C=C2\CCCC3C2=NN(C(=O)COC(=O)CNC(=O)c2ccccc2)C3c2ccc(OC)cc2)cc1 (configuration not stated),6.8,21.2*,10.9,-4.7,3.7
O=C(O)C1Nc2c(Cl)cc(Cl)c(Cl)c2C2C=CCC12 (configuration not stated),1.7,-6.7,5.3,1.9,-3.9
CC1(C)CC2CC(C)(CN2S(=O)(=O)c2ccc(C(=O)Nc3cccc(S(=O)(=O)N4CCOCC4)c3)cc2)C1 (configuration not stated),-4.1,26.3*,-13.1,-2.7,20.0*
CC(C)OCCCNC(=O)Cn1ncc2c(=O)oc3ccccc3c21,3.8,3.0,-1.3,3.5,1.0
CCC(NC(=O)c1ccc2c(ccn2Cc2cccc(-c3ccccc3C(=O)O)c2)c1)c1ccccc1 (configuration not stated),-17.8,-8.0,.,-1.4,-9.1
NN=C1c2ccccc2C(=O)C1C(=O)C(c1ccccc1)c1ccccc1 (configuration not stated),18.8*,5.9,-16.5,-4.2,4.6
O=C(N=C1N=C2C=CC(Br)=CN2Cc2ccccc21)c1ccc([N+](=O)[O-])cc1[N+](=O)[O-],3.8,17.6,-4.2,3.3,9.1*
CCN(CC)S(=O)(=O)c1ccc2c(c1)nc(CCC(=O)Nc1cccc(C(F)(F)F)c1)n2CC,7.8,17.4,-9.5,-2.6,10.4*
O=C(Cc1ccccc1)NNC(=O)Cc1ccccc1,-0.2,0.2,-1.9,6.5,0.6
COc1ccc2c3c(cccc13)C(=O)CC2,36.1*,-26.5,-10.3,21.1*,-9.9
CCOC(=O)c1ccc(NC(=O)Nc2ccc(OC)c(OC)c2)cc1,-8.5,2.5,25.6,1.9,1.8
Cc1ccc([N+](=O)[O-])cc1N(CC(=O)Nc1ccc(S(=O)(=O)Nc2cccc(C(F)(F)F)c2)cc1)S(C)(=O)=O,-5.9,48.8*,-2.7,-1.9,24.7*
N#Cc1ccc(CC(=O)c2ccccc2)[nH]c1=O,16.6*,-335.8,-29.5,-2.4,-85.5
CCc1c(Cc2cccc(F)c2)ncn1CCc1ccccc1OC,-5.3,-1.6,.,-6.1,-1.6
CCCCCCCCN1[C@@H](CC(=O)O)c2cc(C(F)(F)F)ccc2S1(=O)=O,-1.8,-1.4,0.9,4.3,-1.8
COc1ccc(OC)c(NC(=O)c2nnn(Cc3ccccc3C)c2N)c1,0.0,27.0*,1.0,3.9,7.0
COc1ccccc1Cc1c(-c2ccccc2)nc2ccc(C)cn12,-4.0,-95.6,.,-3.6,-25.6
O=C(CCc1ccccc1)N[C@H]1[C@H](O)CCC[C@]12C(=O)N(Cc1ccccc1)c1ccccc12,0.1,-4.1,.,-2.5,-3.1
C[C@H](NC(=O)c1nc[nH]c1C(=O)NCc1ccc(CNC(=O)OC(C)(C)C)cc1)C(=O)OC(C)(C)C,5.9,10.6,6.9,-3.6,4.0
NS(=O)(=O)c1ccc(NC(=S)NCCc2ccccc2)cc1,-0.9,-2.7,4.1,-4.1,0.8
SMILES,Tn6 DDE FP,ADAM10 inh,MT1-MMP act inh,Tn7 DDE FP,ADAM17 inh
CCCCCCCCCCCCN1[C@@H](CC(=O)O)c2cc(C(F)(F)F)ccc2S1(=O)=O,-0.4,21.8*,3.7,4.8,2.5
Nc1cccc(N2C(=O)c3cccc4c(N)ccc(c34)C2=O)c1,1.1,-7.6,-69.9,30.0*,1.7
CCCCC(=O)OCC(=O)C1(O)Cc2c(O)c3c(c(O)c2C(OC2CC(NC(=O)C(F)(F)F)C(O)C(C)O2)C1)C(=O)c1c(OC)cccc1C3=O (configuration not stated),43.0*,-8.7,-18.8,-0.5,-2.6
COC(=O)[C@H](C(C)C)N(CCCc1cn(Cc2ccc(C)cc2)nn1)S(=O)(=O)c1ccccc1Br,-3.7,8.4,.,-2.8,1.4
COc1cc(NC(=O)CN(C)Cc2ccc(OC(F)F)cc2)c(C)cc1[N+](=O)[O-],9.5,-4.5,-1.2,3.5,1.4
N#Cc1ccccc1NC(=O)C1SC(=Nc2ccccc2)C(C(=O)Nc2ccc(Cl)cc2)=C1N (configuration not stated),3.0,37.1*,-17.3,0.6,16.4*
COc1cccc2c1C(=O)c1c(O)c3c(c(O)c1C2=O)CC(O)(C(C)=O)CC3OC1CC(O)C(O)C(C)O1 (configuration not stated),+,2.5,-16.8,25.9*,-2.0
S=C1NCN(CC2CC2)CN1,3.0,-12.0,.,-1.7,-6.0
S=C(Nc1ccc(Cl)c(Cl)c1)NC1CCN(Cc2ccccc2)CC1,2.6,19.8*,4.4,3.8,3.7
CCCCN(CCCC)CCCNC(=O)Cn1cc(C)c(=O)[nH]c1=O,-3.0,-6.3,.,-1.2,-4.1
CCN(CC)S(=O)(=O)c1ccc2oc(C(=O)NCc3ccc(F)cc3)c(C)c2c1,-2.8,22.3*,-8.9,-2.4,8.8*
COc1cccc2c1C(=O)c1c(O)c3c(c(O)c1C2=O)C[C@](O)(C(C)=O)C[C@H]3O[C@@H]1C[C@@H](N)[C@@H](O)[C@@H](C)O1,+,-11.1,11.3,24.7*,-2.4
C=CCN1C(C(=O)OCC)CSCCS1(=O)=O (configuration not stated),-0.1,1.6,.,0.3,-2.9
CCOC(=O)[C@@]12CCCC3=C1N(CCC3)C(=O)[C@H]2CC(=O)NCc1ccccc1,4.2,-1.7,.,-10.1,-1.7
N#Cc1ccc(CCc2ccccc2)[nH]c1=O,0.1,-311.1,3.7,5.0,-87.8
CN(C)c1ccc(C(O)c2cc3ccccc3s2)cc1 (configuration not stated),3.3,12.6,-3.1,-9.6,10.4*
O=c1ccc2cc3c4c(c2o1)CCCN4CCC3,6.6,i,-49.3,22.9*,-460.1
O=C(CSc1nc2ccc(Nc3nc(N4CCOCC4)nc(N4CCOCC4)n3)cc2s1)Nc1ccccc1Cl,6.5,-12.6,-0.7,-3.1,-2.7

# Compound activity from PubChem BioAssay.
